According to ChEMBL document CHEMBL1152401, “Synthesis of novel macrolide derivatives with imidazo[4,5-b]pyridinyl sulfur contained alkyl side chains and their antibacterial activity” (Bioorg Med Chem Lett, 2009):
The source made the active and inactive calls. The rule behind the calls is not given here.

Legend:
Format in all cases: functional, organism-based
Streptococcus pneumoniae [1] = assay: Antimicrobial activity against erythromycin-susceptible Streptococcus pneumoniae ATCC 49619 by broth microdilution method
Procedure, shortened: (§1)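 MIC by broth microdilution following NCCLS recommendations. Strains used as erythromycin-susceptible clinical or reference isolates: S. pneumoniae ATCC 49619 and 07H252, S. pyogenes 07U084 and 07U086. Resistant comparison strains came from MOHNARIN, China. Value reported as minimum inhibitory concentration.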

Streptococcus pneumoniae [2] = assay: Antimicrobial activity against erythromycin-susceptible Streptococcus pneumoniae 07H252 by broth microdilution method; procedure, shortened: as §1
Streptococcus pneumoniae [3] = assay: Antimicrobial activity against erythromycin-resistant Streptococcus pneumoniae 07Z001 by broth microdilution method
Procedure, shortened: (§2)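 MIC by broth microdilution as recommended by NCCLS. Strains are constitutively erythromycin-resistant clinical isolates supplied by the Ministry of Health National Antimicrobial Resistance Investigation Net (MOHNARIN, China).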

Streptococcus pneumoniae [4] = assay: Antimicrobial activity against erythromycin-resistant Streptococcus pneumoniae 05Z006 by broth microdilution method; procedure, shortened: as §2
Streptococcus pyogenes [5] = assay: Antimicrobial activity against erythromycin-susceptible Streptococcus pyogenes 07U084 by broth microdilution method; procedure, shortened: as §1
Streptococcus pyogenes [6] = assay: Antimicrobial activity against erythromycin-susceptible Streptococcus pyogenes 07U086 by broth microdilution method; procedure, shortened: as §1
Streptococcus pyogenes [7] = assay: Antimicrobial activity against erythromycin-resistant Streptococcus pyogenes 07Z011 by broth microdilution method; procedure, shortened: as §2
Streptococcus pyogenes [8] = assay: Antimicrobial activity against erythromycin-resistant Streptococcus pyogenes 07Z014 by broth microdilution method; procedure, shortened: as §2
Streptococcus pyogenes [9] = assay: Antimicrobial activity against erythromycin-resistant Streptococcus pyogenes 07Z016 by broth microdilution method; procedure, shortened: as §2

Row | Compound | Activity (Streptococcus pneumoniae [1]) | Activity (Streptococcus pneumoniae [2]) | Activity (Streptococcus pneumoniae [3]) | Activity (Streptococcus pneumoniae [4]) | Activity (Streptococcus pyogenes [5]) | Activity (Streptococcus pyogenes [6]) | Activity (Streptococcus pyogenes [7]) | Activity (Streptococcus pyogenes [8]) | Activity (Streptococcus pyogenes [9])
1 | CC[C@H]1OC(=O)[C@H](C)C(=O)[C@H](C)[C@@H](O[C@@H]2O[C@H](C)C[C@H](N(C)C)[C@H]2O)[C@@](C)(OC)C[C@@H](C)C(=O)[C@H](C)[C@H]2N(CCCSc3nc4ccc(OC)nc4[nH]3)C(=O)O[C@]12C | Active | Active | Active | Active | Active | Active | Active | Active | Active
2 | CC[C@H]1OC(=O)[C@H](C)[C@@H](O[C@H]2C[C@@](C)(OC)[C@@H](O)[C@H](C)O2)[C@H](C)[C@@H](O[C@@H]2O[C@H](C)C[C@H](N(C)C)[C@H]2O)[C@](C)(O)C[C@@H](C)CN(C)[C@H](C)[C@@H](O)[C@]1(C)O | Active | Active | inactive | inactive | Active | Active | inactive | inactive | inactive
3 | CC[C@H]1OC(=O)[C@H](C)[C@@H](OC(=O)Cc2cccnc2)[C@H](C)[C@@H](O[C@@H]2O[C@H](C)C[C@H](N(C)C)[C@H]2O)[C@@](C)(OC)C[C@@H](C)C(=O)[C@H](C)[C@H]2N(CCCCSc3nc4ccc(OC)nc4[nH]3)C(=O)O[C@]12C | Active | Active | Active | Active | Active | Active | Active | Active | Active
4 | CC[C@H]1OC(=O)[C@H](C)[C@@H](O[C@H]2C[C@@](C)(OC)[C@@H](O)[C@H](C)O2)[C@H](C)[C@@H](O[C@@H]2O[C@H](C)C[C@H](N(C)C)[C@H]2O)[C@](C)(OC)C[C@@H](C)C(=O)[C@H](C)[C@@H](O)[C@]1(C)O | Active | Active | inactive | inactive | Active | Active | inactive | inactive | inactive
5 | CC[C@H]1OC(=O)[C@H](C)[C@@H](OC(=O)Cc2cccnc2)[C@H](C)[C@@H](O[C@@H]2O[C@H](C)C[C@H](N(C)C)[C@H]2O)[C@@](C)(OC)C[C@@H](C)C(=O)[C@H](C)[C@H]2N(CCCSc3nc4ccc(OC)nc4[nH]3)C(=O)O[C@]12C | Active | Active | Active | Active | Active | Active | Active | Active | Active
6 | CC[C@H]1OC(=O)[C@H](C)[C@@H](OC(=O)Cc2ccc3c(c2)OCO3)[C@H](C)[C@@H](O[C@@H]2O[C@H](C)C[C@H](N(C)C)[C@H]2O)[C@@](C)(OC)C[C@@H](C)C(=O)[C@H](C)[C@H]2N(CCCSc3nc4ccc(OC)nc4[nH]3)C(=O)O[C@]12C | Active | Active | Active | Active | Active | Active | Active | Active | Active
7 | CC[C@H]1OC(=O)[C@H](C)C(=O)[C@H](C)[C@@H](O[C@@H]2O[C@H](C)C[C@H](N(C)C)[C@H]2O)[C@](C)(OC)C[C@@H](C)C(=O)[C@H](C)[C@H]2N(CCCCn3cnc(-c4cccnc4)c3)C(=O)O[C@]12C | Active | Active | Active | Active | Active | Active | Active | Active | Active
8 | CC[C@H]1OC(=O)[C@H](C)[C@@H](OC(=O)Cc2ccc3c(c2)OCO3)[C@H](C)[C@@H](O[C@@H]2O[C@H](C)C[C@H](N(C)C)[C@H]2O)[C@@](C)(OC)C[C@@H](C)C(=O)[C@H](C)[C@H]2N(CCCCSc3nc4ccc(OC)nc4[nH]3)C(=O)O[C@]12C | Active | Active | Active | Active | Active | Active | Active | Active | Active
